These results are taken from ChEMBL document CHEMBL1154616, “Synthesis and antitumor activity studies of some new fused 1,2,4-triazole derivatives carrying 2,4-dichloro-5-fluorophenyl moiety” (Eur J Med Chem, 2009).

One may read the GI50 as the concentration giving 50% growth inhibition. Higher therefore signals less potent growth inhibition.

Holding throughout (type): functional
Test [1] concerns SF-268. Briefly: Anticancer activity against human SF268 cells assessed as cell growth at 100 uM after 48 hrs by sulforhodamine B assay relative to control. As to conditions: SF-268, 48 h, read-out: Activity. The method in brief: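 Three-cell-line prescreen (NCI-H460 lung, MCF7 breast, SF 268 CNS), each preincubated on microtiter plates. The agent is added at a single concentration and cultures are incubated 48 h. Growth is read by sulphorhodamine B protein staining and reported as percent growth of treated versus untreated control cells; negative values indicate cell kill.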
On the technique in general: In SRB staining, fixed cells bind dye roughly in proportion to their protein.

Test [2] has as its system SR. The test is described as follows: Anticancer activity against human SR cells after 48 hrs by sulforhodamine B assay. The method, boiled down: (§1)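 Cells from the 60-line full panel are preincubated on microtiter plates, then treated across a five-log dose range for 48 h. Growth is read with the protein-binding dye sulforhodamine B. GI50 is the concentration giving 50% growth inhibition relative to untreated control cells.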

For test [3], the system named is NCI-H226. Briefly: Anticancer activity against human NCI-H226 cells after 48 hrs by sulforhodamine B assay. As to conditions: NCI-H226, 48 h. The method, boiled down:
(§2)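 Full 60-cell-line panel, compounds tested over a five-log dose range. Cells are preincubated on microtiter plates, the agent is added, and cultures run 48 h. The end point is sulphorhodamine B protein staining. GI50 is taken as the concentration giving 50% growth inhibition relative to untreated control cells.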

Test [4] has as its system NCI-H460. Briefly: Anticancer activity against human NCI-H460 cells after 48 hrs by sulforhodamine B assay. As to conditions: NCI-H460, 48 h. The method in brief:
as §2

Test [5] relates to SF-268. Briefly: Anticancer activity against human SF268 cells after 48 hrs by sulforhodamine B assay. To be noted: SF-268, 48 h. The method, boiled down:
as §2

Test [6] deals with SNB-75. Briefly: Anticancer activity against human SNB75 cells after 48 hrs by sulforhodamine B assay. To be noted: SNB-75, 48 h. The method in brief: as §1
Test [7] deals with M14. Briefly: Anticancer activity against human M14 cells after 48 hrs by sulforhodamine B assay. To be noted: M14, 48 h. The method in brief: as §2
In test [8] the test system is UACC-62. Briefly: Anticancer activity against human UACC62 cells after 48 hrs by sulforhodamine B assay. To be noted: UACC-62, 48 h. The method in brief: as §1
Test [9] concerns OVCAR-4. Briefly: Anticancer activity against human OVCAR4 cells after 48 hrs by sulforhodamine B assay. To be noted: OVCAR-4, 48 h. The method in brief: as §2
The test system of test [10] is ACHN. The test is described as follows: Anticancer activity against human ACHN cells after 48 hrs by sulforhodamine B assay. The method in brief: as §2
Test [11] concerns CAKI-1. Briefly: Anticancer activity against human Caki1 cells after 48 hrs by sulforhodamine B assay. As to conditions: CAKI-1, 48 h. The method, boiled down:
as §2

For test [12], the system named is SN12C. Briefly: Anticancer activity against human SN12C cells after 48 hrs by sulforhodamine B assay. The method in brief:
as §2

Test [13] has as its system UO-31. The test is described as follows: Anticancer activity against human UO31 cells after 48 hrs by sulforhodamine B assay. As to conditions: UO-31, 48 h. The method, boiled down: as §1
Test [14] has as its system PC-3. The test is described as follows: Anticancer activity against human PC3 cells after 48 hrs by sulforhodamine B assay. To be noted: PC-3, 48 h. The method in brief: as §2
The subject of test [15] is MDA-MB-231. Briefly: Anticancer activity against human MDA-MB-231 cells after 48 hrs by sulforhodamine B assay. To be noted: MDA-MB-231, 48 h. The method, boiled down: as §2

As for `Fc1cc(-c2nnc3n2N=C(c2ccc(Cl)cc2Cl)CS3)c(Cl)cc1Cl`, the growth at 100 µM in [1] came out at 76%. Moreover, the GI50 in [2] was greater than 100 µM; in [3], 36.5 µM; in test [4], 37.3 µM; in [5], 36.6 µM; in test [6], greater than 100 µM; in [7], 37.5 µM. Also, the 50% growth inhibitory concentration (GI50) in test [8] was 24.9 µM; in [9] it was greater than 100 µM; in test [10] it was 66.6 µM; in test [11], 35.9 µM; in test [12], 56.4 µM; in test [13] it was 60.2 µM. Also, the concentration for 50% growth inhibition (GI50) is 39.2 µM in test [14] and 33.7 µM in test [15].
